According to article PMC3913215 (Molecular microbiology, 2009):
pEC50: −log10 of the molar value.

Columns and labels:
AgrC-IHis (H239Q) = assay: β-lactamase reporter assay, AgrC-IHis; type: cell-based, S. aureus; conditions: H-box mutant; varying concentrations of synthetic AIP (Figure S1)
Procedure, shortened: (§1)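 Agr-deficient S. aureus RN10829 derivatives lacking AIP production, carrying a chromosomal P3-blaZ fusion and agrP2-driven plasmid agrC (compatible plasmids for co-expression), grown to mid-exponential phase in CYGP or MH broth at 37 °C with shaking. Cells were plated and given increasing synthetic AIP. β-Lactamase was read by nitrocefin initial velocity as percent maximal activation. EC50 came from a four-parameter logistic fit. Two or three replicates.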

AgrC-IHis / AgrC-IKin = assay: β-lactamase reporter assay, activation of co-expressed AgrC-IHis / AgrC-IKin; type: cell-based, S. aureus; conditions: co-expressed mutants
Procedure, shortened: as §1

AgrC-I-GFP = assay: β-lactamase reporter assay, AgrC-I-GFP; type: cell-based, S. aureus; conditions: C-terminal GFP fusion (Figure S2)
[1] = system: AgrC-ISensor, His / AgrC-ISensor, Kin; assay: β-lactamase reporter assay, co-expressed AgrC-ISensor, His / AgrC-ISensor, Kin; type: cell-based, S. aureus
Procedure, shortened: as §1

[2] = system: AgrC-IHis / AgrC-ISensor, Kin; assay: β-lactamase reporter assay, activation of AgrC-IHis / AgrC-ISensor, Kin; type: cell-based, S. aureus; conditions: Kin combined with AgrC-IHis versus AgrC-ISensor, His
WT AgrC-II = assay: β-lactamase reporter assay, WT AgrC-II; type: cell-based, S. aureus; conditions: read-out: EC50 (no activation); P3-blaZ reporter cells, nitrocefin method
Procedure, shortened: as §1

[3] = system: AgrC-IHis / AgrC-IΔ1-135, Kin; assay: β-lactamase reporter assay, AgrC-IHis / truncated AgrC-IΔ1-135, Kin; type: cell-based, S. aureus; conditions: full-length AgrC-IHis with AgrC-IΔ1-135, Kin (Figure S5B)
[4] = system: N-terminal truncations of AgrC-I; assay: β-lactamase reporter assay, N-terminally truncated AgrC-I alone; type: cell-based, S. aureus; conditions: two truncated sensor domains, expressed alone (Figure S5A)
AgrC-I N339D = assay: β-lactamase reporter assay, AgrC-I N339D; type: cell-based, S. aureus; conditions: N-box mutant; varying concentrations of synthetic AIP
AgrC-I G394A = assay: β-lactamase reporter assay, AgrC-I G394A; type: cell-based, S. aureus; conditions: individual G-box glycine mutant; varying concentrations of synthetic AIP
AgrC-I G396A = assay: β-lactamase reporter assay, AgrC-I G396A; type: cell-based, S. aureus; conditions: individual G-box glycine mutant; varying concentrations of synthetic AIP
[5] = system: AgrC-ISensor (T104V, S107A, S116I); conditions: mutations in second extracellular loop; ref Geisinger et al., 2008; cited from earlier work
AgrC-II = conditions: background statement, no reference at the place; cited from earlier work

Substance: AIP-I
- receptor activation (AgrC-IHis (H239Q)): completely inactive
- maximal activity compared to WT AgrC (AgrC-IHis / AgrC-IKin): moderately reduced compared to WT AgrC
- receptor activation compared to WT (AgrC-I-GFP): only slightly decreased compared to the WT receptor
- reduction in activity compared with WT sensor domains ([1]; AgrC-ISensor, His / AgrC-ISensor, Kin versus WT sensor domains): over 150 -fold
- pEC50 ([1]; co-expressed mutants, both sensor domains mutated): 5.21
- increase in activation by AIP-I [2]: approximately 30 -fold
- pEC50 (WT AgrC-II): < 5.00
- activation by AIP-I [3]: significant activity
- maximal activation relative to full-length complementary pair [3]: only a third of that observed for the full-length complementary pair
- activation by AIP-I [4]: None of the resulting dimers, with two truncated sensor domains, displayed significant activity
- receptor activation (AgrC-I N339D): only partially reduced receptor activation
- receptor activation (AgrC-I G394A): weaker activation than that seen with AgrC-I N339D
- receptor activation (AgrC-I G396A): weaker activation than that seen with AgrC-I N339D
- reduction in sensitivity to AIP-I [5]: about 50 -fold
- antagonism of AgrC-II (AgrC-II): potent cross-group inhibitors
